Active and inactive are the calls of the source. The calls are words filed in the database; no cut-off is given here.
Key:
[1] = biological target: T1, Renin (Homo sapiens) (UniProt P00797); assay: Tested for inhibition against human renin at a concentration of 100 uM
T1 sequence (whole entry): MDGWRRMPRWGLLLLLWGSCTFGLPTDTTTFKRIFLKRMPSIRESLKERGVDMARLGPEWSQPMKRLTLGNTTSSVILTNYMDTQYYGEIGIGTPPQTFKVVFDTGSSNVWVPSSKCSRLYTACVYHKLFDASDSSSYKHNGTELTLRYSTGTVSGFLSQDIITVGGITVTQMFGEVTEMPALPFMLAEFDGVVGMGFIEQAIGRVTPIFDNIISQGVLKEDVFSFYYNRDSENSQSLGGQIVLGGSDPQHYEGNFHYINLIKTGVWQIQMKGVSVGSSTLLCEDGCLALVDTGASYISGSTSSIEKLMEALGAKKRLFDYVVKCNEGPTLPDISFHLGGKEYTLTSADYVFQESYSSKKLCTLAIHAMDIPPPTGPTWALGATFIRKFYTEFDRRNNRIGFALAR
How it was run: (§1)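 Partially purified human renal renin with human angiotensinogen partially purified from volunteer plasma (ammonium sulfate fractionation, DEAE-Sephacel). Final mix: 50 mM phosphate pH 7.0, 3 mM EDTA, 3 mM 8-hydroxyquinoline, 0.5 mM PMSF, 0.1% azide, 0.1% BSA, 1% DMSO. […] Incubation 120 min at 30 °C, stopped on ice. Angiotensin I measured by radioimmunoassay; percent inhibition of vehicle control rate.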

[2] = biological target: T1, Renin (Homo sapiens); assay: Tested for inhibition against human renin at a concentration of 100 uM; Inactive; how it was run: as §1
[3] = biological target: T2, Renin (Homo sapiens, UniProt P00797); assay: Inhibitory activity against human renin
T2 sequence (P00797 whole entry): T1 sequence (whole entry)
How it was run: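 Partially purified human renal renin with human angiotensinogen partially purified from volunteer plasma (ammonium sulfate fractionation, DEAE-Sephacel). Final mix: 50 mM phosphate pH 7.0, 3 mM EDTA, 3 mM 8-hydroxyquinoline, 0.5 mM PMSF, 0.1% azide, 0.1% BSA, 1% DMSO. Incubation 120 min at 30 °C, stopped on ice. Angiotensin I measured by radioimmunoassay; percent inhibition of vehicle control rate.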

[4] = biological target: Renin (Sus scrofa); assay: Inhibitory activity against porcine renin
[5] = biological target: T1, Renin (Homo sapiens); assay: Ratio of inhibitory activity of porcine renin to that of human renin; conditions: Sus scrofa
[6] = biological target: T1, Renin (Homo sapiens); assay: Tested for inhibition against human renin at a concentration of 1 uM; how it was run: as §1
[7] = biological target: T1, Renin (Homo sapiens); assay: Tested for inhibition against human renin at a concentration of 10 uM; how it was run: as §1

Row | Structure (SMILES) | inhibition [1] [%] | IC50 [3] [nM] | also measured
1 | CC(C)(C)OC(=O)N[C@@H]1CCC(=O)N([C@@H](CCCCN)C(N)=O)C(=O)[C@@H](Cc2ccccc2)NC1=O |  |  | inhibition [2]: inactive
2 | COC(=O)[C@H](CCCCN)N1C(=O)CC[C@@H](NC(=O)OC(C)(C)C)C(=O)N[C@H](Cc2ccccc2)C1=O |  |  | inhibition [2]: inactive
3 | CC[C@@H](C)[C@H](NC(=O)C(Cc1c[nH]c2ccccc12)NC(=O)[C@H](CCCCN)N1C(=O)CC[C@@H](NC(=O)OCc2ccccc2)C(=O)N[C@H](Cc2ccccc2)C1=O)C(=O)NC (stereo in doubt) |  | 810 | 
4 | COC(=O)C(CCSC)NC(=O)[C@H](CC(C)C)NC(=O)C(Cc1c[nH]c2ccccc12)NC(=O)[C@H](CCCCN)N1C(=O)CC[C@@H](NC(=O)OCc2ccccc2)C(=O)N[C@H](Cc2ccccc2)C1=O (stereo in doubt) |  | 450 | 
5 | COC(=O)[C@@H](CCSC)NC(=O)[C@H](CC(C)C)NC(=O)C(Cc1c[nH]c2ccccc12)NC(=O)[C@H](CCCCN)N1C(=O)CC[C@@H](NC(=O)OCc2ccccc2)C(=O)N[C@H](Cc2ccccc2)C1=O (stereo in doubt) |  | 290 | 
6 | CC(C)CCNC(=O)C(Cc1c[nH]c2ccccc12)NC(=O)[C@H](CCCCN)N1C(=O)CC[C@@H](NC(=O)COc2ccccc2)C(=O)N[C@H](Cc2ccccc2)C1=O (stereo in doubt) |  | 430 | IC50 [4]: 8.2 µM; Ratio [5]: 19.2
7 | CCNC(=O)[C@H](CC(C)C)NC(=O)C(Cc1c[nH]c2ccccc12)NC(=O)[C@H](CCCCN)N1C(=O)CC[C@@H](NC(=O)OCc2ccccc2)C(=O)N[C@H](Cc2ccccc2)C1=O (stereo in doubt) |  | 850 | 
8 | CC(C)(C)CNC(=O)C(Cc1c[nH]c2ccccc12)NC(=O)[C@H](CCCCN)N1C(=O)CC[C@@H](NC(=O)OCc2ccccc2)C(=O)N[C@H](Cc2ccccc2)C1=O (stereo in doubt) |  | 1700 | 
9 | CNC(=O)[C@H](CC(C)C)NC(=O)C(Cc1c[nH]c2ccccc12)NC(=O)[C@H](CCCCN)N1C(=O)CC[C@@H](NC(=O)OCc2ccccc2)C(=O)N[C@H](Cc2ccccc2)C1=O (stereo in doubt) |  | 340 | 
10 | CC(=O)NCSC[C@H]1NC(=O)[C@H](Cc2ccccc2)NC(=O)CN(C)C(=O)[C@@H](CC(C)C)NC(=O)C(Cc2c[nH]c3ccccc23)NC1=O (stereo in doubt) |  |  | inhibition [2]: inactive
11 | CC(=O)NCSC[C@H]1NC(=O)[C@H](Cc2ccccc2)NC(=O)CNC(=O)[C@@H](CC(C)C)NC(=O)C(Cc2c[nH]c3ccccc23)NC1=O (stereo in doubt) |  |  | inhibition [2]: inactive
12 | CC(C)C[C@H]1NC(=O)C(Cc2c[nH]c3ccccc23)NC(=O)[C@@H](CCCCN)N(C(=O)[C@@H](N)Cc2ccccc2)C1=O (stereo in doubt) |  |  | inhibition [2]: inactive
13 | CC(C)C[C@H]1NC(=O)C(Cc2c[nH]c3ccccc23)NC(=O)[C@@H](CCCCN)N(C(=O)[C@H](Cc2ccccc2)NC(=O)OCc2ccccc2)C1=O (stereo in doubt) |  |  | inhibition [2]: inactive
14 | COC(=O)[C@@H](NC(=O)C(Cc1c[nH]c2ccccc12)NC(=O)[C@H](CCCCN)N1C(=O)CC[C@@H](NC(=O)OCc2ccccc2)C(=O)N[C@H](Cc2ccccc2)C1=O)C1CCCCC1 (stereo in doubt) | 67 |  | 
15 | COC(=O)[C@@H]1CCCN1C(=O)[C@H](CC(C)C)NC(=O)C(Cc1c[nH]c2ccccc12)NC(=O)[C@H](CCCCN)N1C(=O)CC[C@@H](NC(=O)OCc2ccccc2)C(=O)N[C@H](Cc2ccccc2)C1=O (stereo in doubt) |  |  | inhibition [7]: 76%
16 | COC(=O)[C@H](CC(C)C)NC(=O)C(Cc1c[nH]c2ccccc12)NC(=O)[C@@H](CCCCN)N1C(=O)C[C@H](NC(=O)OCc2ccccc2)C(=O)N[C@H](Cc2ccccc2)C1=O (stereo in doubt) | 32 |  | 
17 | COC(=O)[C@H](CC(C)C)NC(=O)C(Cc1c[nH]c2ccccc12)NC(=O)[C@@H](CCCN)N1C(=O)C[C@H](NC(=O)OCc2ccccc2)C(=O)N[C@H](Cc2ccccc2)C1=O (stereo in doubt) |  |  | inhibition [2]: inactive
18 | COC(=O)[C@H](CC(C)C)NC(=O)C(Cc1c[nH]c2ccccc12)NC(=O)[C@@H]1CCC(=O)N[C@H](CCCCNC(=O)OCc2ccccc2)C(=O)N[C@@H](Cc2ccccc2)C(=O)N1 (stereo in doubt) |  |  | inhibition [2]: inactive
19 | COC(=O)[C@H](CC(C)C)NC(=O)C(Cc1c[nH]c2ccccc12)NC(=O)[C@H](CCCCN)N1C(=O)CSC[C@@H](NC(=O)OCc2ccccc2)C(=O)N[C@H](Cc2ccccc2)C1=O (stereo in doubt) | 53 |  | 
20 | COC(=O)[C@H](CC(C)C)NC(=O)C(Cc1c[nH]c2ccccc12)NC(=O)[C@H](CCCN)N1C(=O)CC[C@H](NC(=O)OCc2ccccc2)C(=O)N[C@@H](Cc2ccccc2)C1=O (stereo in doubt) | 42 |  | 
21 | COC(=O)[C@H](CCSC)NC(=O)[C@H](CC(C)C)NC(=O)C(Cc1c[nH]c2ccccc12)NC(=O)[C@H](CS)NC(=O)[C@H](Cc1ccccc1)NC(=O)[C@H](CS)NC(=O)OC(C)(C)C (stereo in doubt) | 22 |  | 

More lines, main results first:

Row | inhibition [1] [%] | IC50 [3] [nM] | Structure (SMILES) | also measured
22 | 79 |  | CC(C)(C)OC(=O)N[C@@H]1CCC(=O)N([C@@H](CCCCN)C(=O)NCCc2c[nH]c3ccccc23)C(=O)[C@@H](Cc2ccccc2)NC1=O | 
23 | 33 |  | CC(Cc1c[nH]c2ccccc12)NC(=O)[C@H](CCCCN)N1C(=O)CC[C@@H](NC(=O)OC(C)(C)C)C(=O)N[C@H](Cc2ccccc2)C1=O (some centres not stated) | 
24 | 41 |  | CCC(Cc1c[nH]c2ccccc12)NC(=O)[C@H](CCCCN)N1C(=O)CC[C@@H](NC(=O)OC(C)(C)C)C(=O)N[C@H](Cc2ccccc2)C1=O (some centres not stated) | 
25 |  | 130 | CCC(C)CN[C@@H]1CCC(=O)N([C@@H](CCCCN)C(=O)NC(Cc2c[nH]c3ccccc23)C(=O)NCCC(C)C)C(=O)[C@@H](Cc2ccccc2)NC1=O (stereo in doubt) | 
26 |  | 710 | CC(C)CCNC(=O)C(Cc1c[nH]c2ccccc12)NC(=O)[C@H](CCCCN)N1C(=O)CC[C@@H](N)C(=O)N[C@H](Cc2ccccc2)C1=O (stereo in doubt) | IC50 [4]: 46 µM; Ratio [5]: 64.7
27 |  | 1900 | CC(C)CCNC(=O)C(Cc1c[nH]c2ccccc12)NC(=O)[C@H](CCCCN)N1C(=O)CC[C@@H](NCc2c[nH]c3ccccc23)C(=O)N[C@H](Cc2ccccc2)C1=O (stereo in doubt) | 
28 |  | 210 | CC(C)CCNC(=O)C(Cc1c[nH]c2ccccc12)NC(=O)[C@H](CCCCN)N1C(=O)CC[C@@H](NC(=O)OC(C)(C)C)C(=O)N[C@H](Cc2ccccc2)C1=O (stereo in doubt) | IC50 [4]: 8.5 µM; Ratio [5]: 40.4
29 |  | 63 | CC(C)CCNC(=O)C(Cc1c[nH]c2ccccc12)NC(=O)[C@H](CCCCN)N1C(=O)CC[C@@H](NCC(C)(C)C)C(=O)N[C@H](Cc2ccccc2)C1=O (stereo in doubt) | IC50 [4]: 7.1 µM; Ratio [5]: 113
30 | 56 |  | CC(=O)NCSC[C@@H]1NC(=O)[C@@H](CC(C)C)NC(=O)C(Cc2c[nH]c3ccccc23)NC(=O)[C@@H](CSCNC(C)=O)NC(=O)[C@H](Cc2ccccc2)NC1=O (stereo in doubt) | 
31 | 38 |  | CC(=O)NCSC[C@H]1NC(=O)[C@H](Cc2ccccc2)NC(=O)[C@@H]2CCCN2C(=O)[C@@H](CC(C)C)NC(=O)C(Cc2c[nH]c3ccccc23)NC1=O (stereo in doubt) | 
32 | 93 |  | CC(C)CCNC(=O)C(Cc1c[nH]c2ccccc12)NC(=O)[C@H](CCCCN)N1C(=O)CC[C@@H](NC(C)C)C(=O)N[C@H](Cc2ccccc2)C1=O (stereo in doubt) | inhibition [6]: 30%
33 | 69.2 |  | COC(=O)C(Cc1c[nH]c2ccccc12)NC(=O)[C@H](CCCCN)N1C(=O)CC[C@@H](NC(=O)OCc2ccccc2)C(=O)N[C@H](Cc2ccccc2)C1=O (stereo in doubt) | 

— ChEMBL document CHEMBL1124914, “Novel inhibitors of human renin. Cyclic peptides based on the tetrapeptide sequence Glu-D-Phe-Lys-D-Trp” (J Med Chem, 1990)
